# In ChEMBL document CHEMBL1142349, “Molecular modeling study and synthesis of novel pyrrolo[2,3-d]pyrimidines and pyrrolotriazolopyrimidines of expected antitumor and radioprotective activities” (Bioorg Med Chem, 2008):
# How the values were obtained:
# [1] = system: Mus musculus; test: Radioprotective activity against gamma-irradiated Swiss albino mouse assessed as reduction of plasma lipid peroxide level at 150 mg/kg, ip after 7 days; type: functional; conditions: route intraperitoneal
# How it was run: (§1)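 Female Swiss albino mice (25–30 g) were dosed ip at 150 mg/kg in CMC every other day ×3 over 7 days. Each dose was given 30 min before 6 Gy whole-body γ-irradiation (Cs-137, 0.86 Gy/min). Mice were fasted 16 h and bled by heart puncture 1 day after the last irradiation. Plasma lipid peroxide was measured as MDA (Yoshioka). Values are mean ± SE, n=8, as % change from control, with t test.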
# [2] = system: Mus musculus; test: Radioprotective activity against gamma-irradiated Swiss albino mouse assessed as increase in blood glutathione level at 150 mg/kg, ip after 7 days relative to control; conditions: route intraperitoneal
# [3] = system: Mus musculus; test: Radioprotective activity against gamma-irradiated Swiss albino mouse assessed as increase in blood glutathione level at 150 mg/kg, ip after 7 days; conditions: route intraperitoneal
# [4] = system: Mus musculus; test: Radioprotective activity against gamma-irradiated Swiss albino mouse assessed as reduction of plasma lipid peroxide level at 150 mg/kg, ip after 7 days relative to control; type: functional; design: scale not given: the % may be the effect or the level left; conditions: route intraperitoneal; how it was run: as §1
# [5] = system: Ehrlich; test: Cytotoxicity against mouse Ehrlich Ascites carcinoma assessed as non viable cells at 100 umol/mL after 2 hrs by trypan blue exclusion assay; type: functional
# How it was run: (§2)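 EAC cells at 2.5 × 10^6/ml in saline. Compounds were dissolved in DMSO:saline (7:3). 100 µL cell suspension was mixed with compound and made to 1 mL with saline, giving final 200, 100, 75, 50 and 25 µM. Incubated 2 h at 37 °C. Trypan blue exclusion gave % non-viable cells. IC50 was read from the survival-ratio vs concentration curve.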
# [6] = system: Ehrlich; test: Cytotoxicity against mouse Ehrlich Ascites carcinoma assessed as non viable cells at 50 umol/mL after 2 hrs by trypan blue exclusion assay; type: functional; how it was run: as §2
# [7] = system: Ehrlich; test: Cytotoxicity against mouse Ehrlich Ascites carcinoma assessed as non viable cells at 75 umol/mL after 2 hrs by trypan blue exclusion assay; type: functional; how it was run: as §2
# [8] = system: Ehrlich; test: Cytotoxicity against mouse Ehrlich Ascites carcinoma assessed as non viable cells at 25 umol/mL after 2 hrs by trypan blue exclusion assay; type: functional; how it was run: as §2
# [9] = system: Ehrlich; test: Cytotoxicity against mouse Ehrlich Ascites carcinoma assessed as non viable cells at 200 umol/mL after 2 hrs by trypan blue exclusion assay; type: functional; how it was run: as §2
# [10] = Cytotoxicity against mouse Ehrlich Ascites carcinoma after 2 hrs by trypan blue exclusion assay; type: functional; how it was run: as §2
Structure (SMILES),Activity [1] [µmol/mL],Activity [2] [%],Activity [3] [mg/dL],Activity [4] [%],Activity [5] [%],Activity [6] [%],Activity [7] [%],Activity [8] [%],Activity [9] [%],IC50 [10] [µM]
NS(=O)(=O)c1ccc(-n2cc(-c3ccccc3)c3/c(=N/C(=O)c4ccc(Cl)cc4)n(NC(=O)c4ccc(Cl)cc4)cnc32)cc1,80.3,386,304,101,–,–,–,–,–,–
NS(=O)(=O)c1ccc(-n2cc(-c3ccccc3)c3c2ncn2ncnc32)cc1,–,–,–,–,60,0,15,0,90,100
N=c1c2c(-c3ccccc3)cn(-c3ccc(S(N)(=O)=O)cc3)c2ncn1NC(=S)Nc1ccccc1,–,–,–,–,95,60,80,50,100,26.5
N#Cc1c(-c2ccccc2)cn(-c2ccc(S(N)(=O)=O)cc2)c1N,–,–,–,–,100,80,100,40,100,88.8
N#CCc1nc2c3c(-c4ccccc4)cn(-c4ccc(S(N)(=O)=O)cc4)c3ncn2n1,–,–,–,–,80,0,15,0,90,90.2
N#Cc1c(N)nn2cnc3c(c(-c4ccccc4)cn3-c3ccc(S(N)(=O)=O)cc3)c12,–,–,–,–,0,0,0,0,0,> 200
NS(=O)(=O)c1ccc(-n2cc(-c3ccccc3)c3c2ncn2nc(S)nc32)cc1,–,–,–,–,80,0,20,0,80,90.2
CC(=O)NS(=O)(=O)c1ccc(-n2cc(-c3ccccc3)c3c2ncn2nc(C)nc32)cc1,–,–,–,–,80,5,20,0,100,75.8
NS(=O)(=O)c1ccc(-n2cc(-c3ccccc3)c3c2ncn2nc(-c4ccccc4)nc32)cc1,–,–,–,–,0,0,0,0,0,> 200
COc1cccc2c1C(=O)c1c(O)c3c(c(O)c1C2=O)C[C@@](O)(C(=O)CO)C[C@@H]3O[C@H]1C[C@H](N)[C@H](O)[C@H](C)O1 [DOXORUBICIN],–,–,–,–,75,55,64,20,100,81.5
